Test results published in ChEMBL document CHEMBL3525912, “Sulfation of 4-hydroxy toremifene: individual variability, isoform specificity, and contribution to toremifene pharmacogenomics” (Drug Metab Dispos, 2012).

Assays:
[1] = substrate: CN(C)CCOc1ccc(/C(=C(/CCCl)c2ccccc2)c2ccc(O)cc2)cc1; assay: Activity of human SULT1A1 expressed in escherichia coli assessed as enzyme-mediated 4-(4-chloro-1-(4-(2-(dimethylamino)ethoxy)phenyl)-2-phenylbut-1-enyl)phenyl hydrogen sulfate formation after 15 mins by Michaelis-Menten equation in presence of 20 uM PAPS; assay type: ADME
Summary of the method: (§1)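 Purified E. coli-expressed human enzyme (DEAE-Sepharose, ~80% pure; activity per total protein) incubated with 0.1–30 µM 4-OH-TOR, 20 µM PAPS, 50 mM potassium phosphate pH 6.2, 15 min at 37 °C. Reaction started with enzyme, stopped with acetonitrile:acetic acid (96:4). Sulfate quantified by radio-HPLC. Triplicate runs, corrected with a no-substrate control. Low substrate range chosen to limit substrate inhibition.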

[2] = substrate: CN(C)CCOc1ccc(/C(=C(/CCCl)c2ccccc2)c2ccc(O)cc2)cc1; assay: Activity of human SULT1E1 expressed in escherichia coli assessed as enzyme-mediated 4-(4-chloro-1-(4-(2-(dimethylamino)ethoxy)phenyl)-2-phenylbut-1-enyl)phenyl hydrogen sulfate formation after 15 mins by Michaelis-Menten equation in presence of 20 uM PAPS; assay type: ADME; summary of the method: as §1

| Protein | Km [1] [µM] | Vmax [1] [µmol/min] | Km [2] [µM] | Vmax [2] [µmol/min] |
| --- | --- | --- | --- | --- |
| Sulfotransferase 1A1 (Homo sapiens) (protein) MELIQDTSRPPLEYVKGVPLIKYFAEALGPLQSFQARPDDLLISTYPKSGTTWVSQILDMIYQGGDLEKCHRAPIFMRVPFLEFKAPGIPSGMETLKDTPAPRLLKTHLPLALLPQTLLDQKVKVVYVARNAKDVAVSYYHFYHMAKVHPEPGTWDSFLEKFMVGEVSYGSWYQHVQEWWELSRTHPVLYLFYEDMKENPKREIQKILEFVGRSLPEETVDFVVQHTSFKEMKKNPMTNYTTVPQEFMDHSISPFMRKGMAGDWKTTFTVAQNERFDADYAEKMAGCSLSFRSEL | 2.6 | 0.0085 | – | – |
| Sulfotransferase 1E1 (Homo sapiens) (protein) MNSELDYYEKFEEVHGILMYKDFVKYWDNVEAFQARPDDLVIATYPKSGTTWVSEIVYMIYKEGDVEKCKEDVIFNRIPFLECRKENLMNGVKQLDEMNSPRIVKTHLPPELLPASFWEKDCKIIYLCRNAKDVAVSFYYFFLMVAGHPNPGSFPEFVEKFMQGQVPYGSWYKHVKSWWEKGKSPRVLFLFYEDLKEDIRKEVIKLIHFLERKPSEELVDRIIHHTSFQEMKNNPSTNYTTLPDEIMNQKLSPFMRKGITGDWKNHFTVALNEKFDKHYEQQMKESTLKFRTEI | – | – | 6.4 | 0.0055 |
